Activity calls are given as the source filed them. The rule behind the calls is not given here.
Tests used:
[1] = molecular target: T1, Acyl-CoA desaturase 1 (Rattus norvegicus, UniProt P07308); test: Inhibition of SCD1 in Wistar rat liver microsome assessed as [3H]stearoyl-CoA to [3H]oleoyl-CoA conversion pretreated 1 hr before [3H]stearoyl-CoA addition measured after 60 mins by HPLC based scintillation assay; format: microsomes
T1 sequence (P07308 whole entry): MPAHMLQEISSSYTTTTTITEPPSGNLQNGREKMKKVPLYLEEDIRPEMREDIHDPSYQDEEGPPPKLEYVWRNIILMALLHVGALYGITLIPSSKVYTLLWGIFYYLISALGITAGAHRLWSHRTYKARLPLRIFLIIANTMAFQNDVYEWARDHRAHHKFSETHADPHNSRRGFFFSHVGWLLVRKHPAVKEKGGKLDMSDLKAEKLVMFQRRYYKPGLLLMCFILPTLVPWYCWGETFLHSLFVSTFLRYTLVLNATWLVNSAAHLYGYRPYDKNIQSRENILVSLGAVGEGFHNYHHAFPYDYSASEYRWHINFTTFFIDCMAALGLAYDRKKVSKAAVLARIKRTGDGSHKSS

[2] = molecular target: T2, Stearoyl-CoA desaturase (Homo sapiens, UniProt O00767); test: Inhibition of SCD1 in human HepG2 cells assessed as [14C]stearic acid to [14C]oleic acid conversion pretreated 15 mins before [14C]stearic acid addition measured after 4 hrs by HPLC based scintillation assay; format: cell-based
T2 sequence (O00767 whole entry): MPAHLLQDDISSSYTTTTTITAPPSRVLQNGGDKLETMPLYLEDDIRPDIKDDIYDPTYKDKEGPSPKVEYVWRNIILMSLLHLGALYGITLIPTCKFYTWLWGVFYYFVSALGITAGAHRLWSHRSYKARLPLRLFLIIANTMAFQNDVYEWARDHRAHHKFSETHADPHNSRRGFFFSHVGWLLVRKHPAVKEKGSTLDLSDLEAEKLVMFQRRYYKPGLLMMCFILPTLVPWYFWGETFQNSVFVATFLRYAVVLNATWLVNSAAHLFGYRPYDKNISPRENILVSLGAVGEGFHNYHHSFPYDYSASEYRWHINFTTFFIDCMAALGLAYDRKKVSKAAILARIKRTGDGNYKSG

[3] = test system: Mus musculus; test: Inhibition of SCD in C57BL/6 mouse liver assessed as [14C]stearic acid to [14C]oleic acid conversion at 1 mg/kg, po after 3 hrs by liver SCD activity index; format: functional; conditions: C57BL6, Liver
Method in brief: (§1)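 In vivo SCD activity was measured in mice fed a high carbohydrate diet and dosed orally. At 3 h, [1-14C]-stearic acid tracer was given intravenously and its conversion to [1-14C]-oleic acid in liver lipids was followed. The SCD activity index is the 14C-oleic/14C-stearic acid ratio. Liver compound concentration was also measured, and the ED50 was derived from the dose-response.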

[4] = Drug level in C57BL/6 mouse liver at 0.3 mg/ kg, po after 3 hrs; format: ADME, organism-based, C57BL6; design: dose 0.3 mg/ kg, route oral; conditions: read-out: Drug uptake; method in brief: as §1
[5] = Drug level in C57BL/6 mouse liver at 1 mg/ kg, po after 3 hrs; format: ADME, organism-based, C57BL6; design: dose 1 mg/ kg, route oral; conditions: read-out: Drug uptake; method in brief: as §1
[6] = Drug level in C57BL/6 mouse blood at 0.1 mg/ kg, po after 3 hrs; format: ADME, organism-based, C57BL6; design: dose 0.1 mg/ kg, route oral; conditions: read-out: Drug uptake
[7] = Drug level in C57BL/6 mouse blood at 0.3 mg/ kg, po after 3 hrs; format: ADME, organism-based, C57BL6; design: dose 0.3 mg/ kg, route oral; conditions: read-out: Drug uptake
[8] = Drug level in C57BL/6 mouse blood at 1 mg/ kg, po after 3 hrs; format: ADME, organism-based, C57BL6; design: dose 1 mg/ kg, route oral; conditions: read-out: Drug uptake
[9] = test system: Mus musculus; test: Inhibition of SCD in po dosed C57BL/6 mouse liver assessed as [14C]stearic acid to [14C]oleic acid conversion after 3 hrs by liver SCD activity index; format: functional; conditions: C57BL6, Liver; method in brief: as §1
[10] = Plasma concentration in C57BL/6 mouse at 0.3 mg/kg, po dosed QD for 3 days and measured on day 3; format: ADME, organism-based, C57BL6; design: dose 0.3 mg/kg, route oral
Method in brief: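 C57BL6 mice on a high fat diet were dosed orally once daily for 3 days at 0.3 mg/kg. Plasma was sampled on day 3 at the terminal 24 h post-dose point.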

[11] = test system: Mus musculus; test: Antiobesity activity in C57BL/6 mouse assessed as reduction in high fat diet-induced body weight gain at 0.2 mg/kg, po dosed QD for 4 weeks relative to control; format: functional, C57BL6; design: scale not given: the % may be the effect or the level left
[12] = test system: Mus musculus; test: Antidiabetic activity in C57BL/6 mouse assessed as reduction in plasma glucose level at 0.2 mg/kg, po dosed QD for 4 weeks; format: functional, C57BL6; design: scale not given: the % may be the effect or the level left
[13] = test system: Mus musculus; test: Antidiabetic activity in C57BL/6 mouse assessed as reduction in insulin level at 0.2 mg/kg, po dosed QD for 4 weeks; format: functional, C57BL6; design: scale not given: the % may be the effect or the level left
[14] = test system: Mus musculus; test: Toxicity in C57BL/6 mouse assessed as partial eye closure at 0.2 mg/kg, po dosed QD for 7 days; format: organism-based, C57BL6; design: dose 0.2 mg/kg, route oral; conditions: in vivo, 168 h
[15] = test system: Mus musculus; test: Toxicity in C57BL/6 mouse assessed as progressive alopecia at 0.2 mg/kg, po dosed QD for 7 days; format: organism-based, C57BL6; design: dose 0.2 mg/kg, route oral; conditions: in vivo, 168 h
[16] = Drug level in C57BL/6 mouse liver at 0.1 mg/ kg, po after 3 hrs; format: ADME, organism-based, C57BL6; design: dose 0.1 mg/ kg, route oral; conditions: read-out: Drug uptake; method in brief: as §1
[17] = Oral bioavailability in C57BL/6 mouse at 10 mg/kg; format: ADME, organism-based, C57BL6; conditions: in vivo
[18] = AUC (0 to 24 hrs) in C57BL/6 mouse at 10 mg/kg, po; format: ADME, organism-based, C57BL6; design: time < 24 hr, dose 10 mg/kg, route oral; conditions: plasma
[19] = Plasma concentration in C57BL/6 mouse at 10 mg/kg, po after 6 hrs; format: ADME, organism-based, C57BL6; design: dose 10 mg/kg, route oral
Method in brief: (§2)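 Tissue distribution was measured in C57BL6 mice 6 h after a single 10 mg/kg oral dose. Compound levels were determined in liver, adipose tissue and plasma, and tissue-to-plasma ratios were calculated.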

[20] = Biodistribution in C57BL/6 mouse liver at 10 mg/kg, po after 6 hrs; format: ADME, organism-based, C57BL6; design: dose 10 mg/kg, route oral; conditions: read-out: Drug uptake; method in brief: as §2
[21] = Biodistribution in C57BL/6 mouse adipose tissue at 10 mg/kg, po after 6 hrs; format: ADME, organism-based, C57BL6; design: dose 10 mg/kg, route oral; conditions: read-out: Drug uptake; method in brief: as §2
[22] = Biodistribution in C57BL/6 mouse skin at 10 mg/kg, po after 6 hrs; format: ADME, organism-based, C57BL6, Zone of skin; design: dose 10 mg/kg, route oral; conditions: read-out: Drug uptake
[23] = Ratio of drug level in liver to plasma in C57BL/6 mouse at 10 mg/kg, po after 6 hrs; format: ADME, organism-based, C57BL6; design: dose 10 mg/kg, route oral; method in brief: as §2
[24] = Ratio of drug level in adipose tissue to plasma in C57BL/6 mouse at 10 mg/kg, po after 6 hrs; format: ADME, organism-based, C57BL6; design: dose 10 mg/kg, route oral; method in brief: as §2
[25] = test system: Mus musculus; test: Inhibition of SCD in C57BL/6 mouse liver assessed as [14C]stearic acid to [14C]oleic acid conversion at 0.1 mg/kg, po after 3 hrs by liver SCD activity index; format: functional, organism-based; design: dose 0.1 mg/kg; conditions: C57BL6; method in brief: as §1
[26] = test system: Mus musculus; test: Inhibition of SCD in C57BL/6 mouse liver assessed as [14C]stearic acid to [14C]oleic acid conversion at 0.3 mg/kg, po after 3 hrs by liver SCD activity index; format: functional; conditions: C57BL6, Liver; method in brief: as §1

NC(=O)c1cnc(N2CCC(Sc3ccccc3C(F)(F)F)CC2)s1
IC50 [1]: 4 nM | IC50 [2]: 24 nM

NC(=O)c1nnc(N2CCC(Oc3ccccc3C(F)(F)F)CC2)[nH]1
IC50 [1]: 127 nM | IC50 [2]: 2820 nM

NC(=O)c1nnc(N2CCC(Oc3ccccc3C(F)(F)F)CC2)o1
IC50 [1]: 83 nM | IC50 [2]: 199 nM

NC(=O)c1cnc(N2CC[C@@H](Oc3ccccc3C(F)(F)F)C2)s1
IC50 [1]: > 20000 nM

NC(=O)c1cnc(N2CCN(Cc3ccccc3C(F)(F)F)CC2)s1
IC50 [1]: 76 nM | IC50 [2]: 153 nM

FC(F)(F)c1ccccc1OC1CCN(c2ncc(-c3ncco3)s2)CC1
IC50 [1]: 14 nM | IC50 [2]: 55 nM

COC(=O)Nc1cnc(N2CCC(Oc3ccccc3C(F)(F)F)CC2)s1
IC50 [1]: 750 nM | IC50 [2]: 775 nM

OCc1nc(-c2cnc(N3CCC(Oc4ccccc4C(F)(F)F)CC3)s2)no1
inhibition in vivo at 1 mg/kg [3]: 89% | concentration at 3 h [4]: 1900 nM | concentration at 3 h [5]: 5.7 µM | concentration at 3 h [6]: < 25 nM | concentration at 3 h [7]: < 25 nM | concentration at 3 h [8]: 180 nM | ED50 [9]: 0.3 mg/kg | concentration at 72 h [10]: 180 nM | Activity [11]: 24% | Activity [12]: 24% | Activity [13]: 4% | Activity [14]: Toxic | Activity [15]: Toxic | concentration at 3 h [16]: 600 nM | IC50 [1]: 1 nM | IC50 [2]: 1 nM | bioavailability [17]: 48% | AUC(0-t) at 24 h [18]: 16.8 µM·h | concentration at 6 h [19]: 1100 nM | concentration at 6 h [20]: 6.7 µM | concentration at 6 h [21]: 8.9 µM | concentration at 6 h [22]: 1800 nM | Kp at 6 h [23]: 6 | Kp at 6 h [24]: 8 | inhibition [25]: inactive | inhibition in vivo at 0.3 mg/kg [26]: 45%

Cc1nnc(-c2cnc(N3CCC(Oc4ccccc4C(F)(F)F)CC3)s2)s1
IC50 [1]: 750 nM

NC(=O)c1nc(N2CCC(Oc3ccccc3C(F)(F)F)CC2)no1
IC50 [1]: 1630 nM

NC(=O)c1cnc(N2CCN(C(=O)c3ccccc3C(F)(F)F)CC2)s1
ED50 [9]: 3 mg/kg | Activity [14]: Toxic | Activity [15]: Toxic | IC50 [1]: 106 nM | IC50 [2]: 254 nM

FC(F)(F)c1ccccc1OC1CCN(c2ncc(-c3ncon3)s2)CC1
IC50 [1]: 4 nM | IC50 [2]: 16 nM | bioavailability [17]: 33% | AUC(0-t) at 24 h [18]: 2.9 µM·h

NC(=O)c1cnc(N2CCN(S(=O)(=O)c3ccccc3C(F)(F)F)CC2)s1
IC50 [1]: > 3000 nM

NC(=O)c1cnc(N2CC[C@H](Oc3ccccc3C(F)(F)F)C2)s1
IC50 [1]: 12 nM | IC50 [2]: 84 nM

FC(F)(F)c1ccccc1OC1CCN(c2ncc(-c3nnco3)s2)CC1
IC50 [1]: 34 nM | IC50 [2]: 65 nM

NC(=O)c1csc(N2CCC(Oc3ccccc3C(F)(F)F)CC2)n1
IC50 [1]: 676 nM | IC50 [2]: 6520 nM

NC(=O)c1nnc(N2CCC(Oc3ccccc3C(F)(F)F)CC2)s1
IC50 [1]: 3 nM | IC50 [2]: 7 nM

NC(=O)c1cc(N2CCC(Oc3ccccc3C(F)(F)F)CC2)no1
IC50 [1]: 8 nM | IC50 [2]: 14 nM

NC(=O)Nc1cnc(N2CCC(Oc3ccccc3C(F)(F)F)CC2)s1
IC50 [1]: 150 nM

NC(=O)c1cnc(N2CCC(Oc3ccccc3C(F)(F)F)CC2)s1
IC50 [1]: 3 nM | IC50 [2]: 10 nM

O=C1CCCN1c1cnc(N2CCC(Oc3ccccc3C(F)(F)F)CC2)s1
IC50 [1]: 164 nM | IC50 [2]: 174 nM

NS(=O)(=O)c1cnc(N2CCC(Oc3ccccc3C(F)(F)F)CC2)s1
IC50 [1]: 41 nM | IC50 [2]: 1020 nM

Cc1nc(-c2cnc(N3CCC(Oc4ccccc4C(F)(F)F)CC3)s2)no1
IC50 [1]: 15 nM | IC50 [2]: 39 nM | bioavailability [17]: 24% | AUC(0-t) at 24 h [18]: 3.5 µM·h

Reference: ChEMBL document CHEMBL1154928, “SAR and optimization of thiazole analogs as potent stearoyl-CoA desaturase inhibitors” (Bioorg Med Chem Lett, 2010)
